For 14 compounds, EC50, inhibition and Stability results are on record in ChEMBL document CHEMBL1770061, “Synthesis and antiproliferative activity of new cytotoxic azanaphthoquinone pyrrolo-annelated derivatives: Part II” (Bioorg Med Chem Lett, 2011).

Series [1] in a line: Antiproliferative activity against human KB/HeLa cells after 48 hrs by XTT assay. It counts as functional, cell-based. An outline of the steps: (§1)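 Compounds were added from DMSO stocks as a 10-point half-log dilution series, with final DMSO adjusted to 0.3%. Cells were incubated for 45 h at 37 °C/5% CO2, then with 1 mg/ml XTT plus PMS for a further 3 h. Absorbance at 490 nm was read after 48 h total. Untreated cells were set as 0% and cell-free blanks as 100% inhibition. EC50 came from nonlinear regression of at least two independent assays.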

Series [2] in a line: Antiproliferative activity against human RKOp27 cells after 48 hrs by XTT assay. Type of series: functional, cell-based. The settings on record: RKOp27, 48 h. An outline of the steps: as §1
The subject of series [3] is NCI-H460. Description: Antiproliferative activity against human NCI-H460 cells after 48 hrs by XTT assay. The conditions noted are these: NCI-H460, 48 h. Type of series: functional, cell-based. An outline of the steps: as §1
Series [4] has as its system SK-OV-3. The experiment in a line: Antiproliferative activity against human SKOV3 cells after 48 hrs by XTT assay. The settings on record: SK-OV-3, 48 h. It counts as functional, cell-based. Summed up: (§2)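 Compounds dissolved in DMSO were added as a 10-point half-log dilution series, with final DMSO adjusted to 0.3%. Cells were incubated 45 h at 37 °C/5% CO2, then XTT (1 mg/ml) plus PMS was added for 3 h more (48 h total). Absorbance was read at 490 nm. Untreated cells were set as 0% inhibition and cell-free blanks as 100%. EC50 was fitted by nonlinear regression from ≥2 independent assays and reported as mean ± SD.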

A short description of series [5]: Antiproliferative activity against human RKOp27IND cells assessed as growth inhibition at 3.16 ug/ml after 48 hrs by XTT assay. It counts as functional. An outline of the steps:
(§3)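 This is the same 48 h XTT assay: 10-point half-log series, 0.3% final DMSO, 3 h XTT/PMS, A490, with untreated cells as 0% and blanks as 100% inhibition. Inhibition at the highest tested concentration was scored as none (<30%) or moderate (≥30%).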

The subject of series [6] is SF-268. The experiment in a line: Antiproliferative activity against human SF268 cells assessed as growth inhibition at 3.16 ug/ml after 48 hrs by XTT assay. Type of series: functional. The settings on record: SF-268, 48 h. Summed up:
as §3

Series [7] can be described thus: Antiproliferative activity against human RKOp27IND cells after 48 hrs by XTT assay. It counts as functional, cell-based. An outline of the steps: as §2
The subject of series [8] is SF-268. The experiment in a line: Antiproliferative activity against human SF268 cells after 48 hrs by XTT assay. It counts as functional, cell-based. The conditions noted are these: SF-268, 48 h. An outline of the steps:
as §1

The nature of series [9]: Chemical stability of the compound in KH2PO4/Na2HPO4 buffer at pH 5.5 after 6 hrs by NMR spectroscopy. Type of series: physicochemical. The settings on record: pH 5.5, 6 h. Summed up: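 Compounds were exposed at 37 °C to a KH2PO4/Na2HPO4 buffer at pH 5.5, prepared according to the European Pharmacopoeia.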
Series [10] relates to NCI-H460. The experiment in a line: Antiproliferative activity against human NCI-H460 cells assessed as growth inhibition at 3.16 ug/ml after 48 hrs by XTT assay. It counts as functional. The settings on record: NCI-H460, 48 h. An outline of the steps: as §3
Series [11] has as its system SK-OV-3. Description: Antiproliferative activity against human SKOV3 cells assessed as growth inhibition at 3.16 ug/ml after 48 hrs by XTT assay. Type of series: functional. The settings on record: SK-OV-3, 48 h. An outline of the steps: as §3
Series [12] in a line: Antiproliferative activity against human RKOp27 cells assessed as growth inhibition at 3.16 ug/ml after 48 hrs by XTT assay. The settings on record: RKOp27, 48 h. Type of series: functional. An outline of the steps:
as §3

A short description of series [13]: Antiproliferative activity against human KB/HeLa cells assessed as growth inhibition at 3.16 ug/ml after 48 hrs by XTT assay. It counts as functional. Summed up:
as §3

≈ marks a conversion by molar mass, not a printed value.

With `CN(C)CCc1cn(CCCCCCCN2CC2)c2c1C(=O)c1ccncc1C2=O`, the EC50 (in series [1]; in [2]; in the series with NCI-H460 [3]; in the series with SK-OV-3 [4]) was greater than 3.16 µg/mL in each case. For the same compound, the inhibition at 3.16 µg/mL (in series [5]; with SF-268 [6]) was less than 30% each time.

On to `CN(C)CCCn1cc(CCN(C)C)c2c1C(=O)c1cnccc1C2=O`, for which the EC50 (in series [1]; in series [2]; in series [7]; with SF-268 [8]; with NCI-H460 [3]; in the series with SK-OV-3 [4]) was greater than 3.16 µg/mL each time.

Turning to `CN(C)CCc1cn(CCCCOS(C)(=O)=O)c2c1C(=O)c1ccncc1C2=O`, the Stability entry in series [9] is “Unstable”.

Regarding `CN(C)CCc1cn(CCO)c2c1C(=O)c1ccncc1C2=O`, the inhibition at 3.16 µg/mL (in the series with NCI-H460 [10]; in the series on SK-OV-3 [11]; in [5]; in the series on SF-268 [6]) was less than 30% each time. Moreover, the EC50 in series [1] and in series [2] was greater than 3.16 µg/mL throughout.

Take `O=C1c2ccncc2C(=O)c2c1ccn2CCN1CC1`: the inhibition at 3.16 µg/mL in the series on SK-OV-3 [11] was less than 30%. For the same compound, the EC50 (in [1]; in [2]; in series [7]; in the series with SF-268 [8]; in the series on NCI-H460 [3]) was greater than 3.16 µg/mL in each case.

Regarding `CS(=O)(=O)OCCn1ccc2c1C(=O)c1cnccc1C2=O`, the inhibition at 3.16 µg/mL in series [12] is less than 30%; with SK-OV-3 [11], less than 30%; in series [13], less than 30%; in [5], no less than 30%; in the series with SF-268 [6] it was less than 30%. In the series on NCI-H460 [3], this compound displayed an EC50 greater than 3.16 µg/mL.

For the compound `O=C1c2ccncc2C(=O)c2c1ccn2CCCCCCC1CO1` (stereo not given), the inhibition at 3.16 µg/mL (in series [12]; with NCI-H460 [10]; in the series on SK-OV-3 [11]; in series [13]; in series [5]; with SF-268 [6]) was less than 30% in each case. In addition, the Stability entry in series [9] is “Stable”.

In the case of `CN(C)CCc1cn(CCCCO)c2c1C(=O)c1ccncc1C2=O`, the inhibition at 3.16 µg/mL (in [12]; in the series on NCI-H460 [10]; with SK-OV-3 [11]; in series [13]; in series [5]; with SF-268 [6]) was less than 30% each time.

For the compound `CN(C)CCc1cn(CCCCCCCO)c2c1C(=O)c1ccncc1C2=O`, the inhibition at 3.16 µg/mL (in [12]; in the series on NCI-H460 [10]; in the series with SK-OV-3 [11]; in series [13]; in series [5]; in the series on SF-268 [6]) was less than 30% in each case.

As for `O=C1c2ccncc2C(=O)c2c1ccn2CCCCCCC(O)CN1CC1` (stereo not given), the inhibition at 3.16 µg/mL (in the series with SK-OV-3 [11]; in series [5]; with SF-268 [6]) was less than 30% in each case. Moreover, the EC50 (in [1]; in [2]; in the series with NCI-H460 [3]) was greater than 3.16 µg/mL in each case.

For `CS(=O)(=O)OCCCCn1ccc2c1C(=O)c1cnccc1C2=O`, the inhibition at 3.16 µg/mL (in the series on SK-OV-3 [11]; in series [5]) was less than 30% throughout. Further, the EC50 (in series [1]; in [2]; with SF-268 [8]; with NCI-H460 [3]) was greater than 3.16 µg/mL throughout.

On to `CN(C)CCc1cn(CCN2CC2)c2c1C(=O)c1ccncc1C2=O`, for which the EC50 in [1] is 0.972 µg/mL (≈ 2.87 µM); in series [2] it was 0.784 µg/mL (≈ 2.32 µM); in series [7], 2.36 µg/mL (≈ 6.99 µM); in the series on SF-268 [8] it was 2.41 µg/mL (≈ 7.12 µM); in the series on NCI-H460 [3] it was greater than 3.16 µg/mL; in the series with SK-OV-3 [4] it was 2.74 µg/mL (≈ 8.09 µM).

As to `O=C1c2ccncc2C(=O)c2c1ccn2CCCC(O)CN1CC1` (stereo not given), the inhibition at 3.16 µg/mL (with SK-OV-3 [11]; in series [5]; with SF-268 [6]) was less than 30% throughout. Moreover, the EC50 (in series [1]; in [2]; with NCI-H460 [3]) was greater than 3.16 µg/mL each time.

With `O=C1c2c(O)ccc(O)c2C(=O)c2c(NCCNCCO)ccc(NCCNCCO)c21` [MITOXANTRONE], the EC50 was 0.355 µg/mL (≈ 0.799 µM) in [1]; 0.0865 µg/mL (≈ 0.195 µM) in series [2]; 0.763 µg/mL (≈ 1.72 µM) in [7]; 0.315 µg/mL (≈ 0.709 µM) in the series with SF-268 [8]; 0.122 µg/mL (≈ 0.275 µM) in the series on NCI-H460 [3]; 0.121 µg/mL (≈ 0.272 µM) with SK-OV-3 [4].
